According to ChEMBL document CHEMBL4699617, “Rational Design of Right-Handed Heterogeneous Peptidomimetics as Inhibitors of Protein-Protein Interactions” (J Med Chem, 2020):
The source made the active and inactive calls. The calls are words filed in the database; no cut-off is given here.

Experiments:
[1] = target: T1, E3 ubiquitin-protein ligase Mdm2 (Homo sapiens, UniProt Q00987); assay: Binding affinity to human recombinant MDM2 (1 to 150 residue) expressed in Escherichia coli using presence of FITC-labelled compound by fluorescence polarization assay
Target sequence in this assay (Q00987 whole entry): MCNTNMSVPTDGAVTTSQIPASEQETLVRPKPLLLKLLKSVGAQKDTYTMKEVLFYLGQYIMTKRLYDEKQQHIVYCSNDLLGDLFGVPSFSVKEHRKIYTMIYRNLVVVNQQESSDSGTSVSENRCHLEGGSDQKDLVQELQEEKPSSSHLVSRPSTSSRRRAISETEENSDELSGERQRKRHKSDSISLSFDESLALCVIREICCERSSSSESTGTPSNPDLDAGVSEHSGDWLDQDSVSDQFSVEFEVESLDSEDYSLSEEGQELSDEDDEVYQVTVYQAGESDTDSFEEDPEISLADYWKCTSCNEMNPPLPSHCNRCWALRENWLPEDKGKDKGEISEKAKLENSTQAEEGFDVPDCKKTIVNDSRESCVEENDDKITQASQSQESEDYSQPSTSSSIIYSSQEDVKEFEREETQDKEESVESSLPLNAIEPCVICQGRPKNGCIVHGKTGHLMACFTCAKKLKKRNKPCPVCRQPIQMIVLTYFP

[2] = target: T1, E3 ubiquitin-protein ligase Mdm2; assay: Inhibition of MDM2 in human U2OS cells assessed as increase in p21 expression at 30 uM incubated for 16 hrs by Western blot analysis; format: cell-based
Procedure, shortened: (§1)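 U2OS osteosarcoma cells carrying endogenous wild-type p53, treated at 30 μM for 16 h. Cells lysed in Tris-HCl pH 8.0/150 mM NaCl/0.5% NP-40 with PMSF and protease inhibitors, spun 14,000g, 10 min, 4 °C. Supernatant boiled in Laemmli buffer, run on SDS-PAGE and immunoblotted for p53 pathway markers.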
Target sequence in this assay (Q00987 whole entry, looked up): as the sequence (Q00987 whole entry) above

[3] = target: T1, E3 ubiquitin-protein ligase Mdm2; assay: Inhibition of MDM2 in human U2OS cells assessed as increase in p53 expression at 30 uM incubated for 16 hrs by Western blot analysis; format: cell-based; procedure, shortened: as §1
Target sequence in this assay (Q00987 whole entry, looked up): as the sequence (Q00987 whole entry) above

[4] = target: T1, E3 ubiquitin-protein ligase Mdm2; assay: Inhibition of MDM2 in human U2OS cells assessed as increase in MDM2 expression at 30 uM incubated for 16 hrs by Western blot analysis; format: cell-based; procedure, shortened: as §1
Target sequence in this assay (Q00987 whole entry, looked up): as the sequence (Q00987 whole entry) above

Row | SMILES | IC50 [1] [µM] | p21 expression increase (active/inactive call) [2] | p53 expression increase (activity call) [3] | Increase in MDM2 expression (active/inactive) [4]
1 | CC(=O)N[C@H](C(=O)N[C@@H](Cc1ccccc1)CN(CC(=O)N[C@H]1CCC(=O)NCCCC[C@@H](CN(CC(=O)N[C@@H](CC(C)C)C(=O)N[C@@H](CO)CN(CC(=O)N[C@@H](C)C(N)=O)S(C)(=O)=O)S(=O)(=O)CC(C)C)NC(=O)[C@H](C)NC(=O)CN(S(=O)(=O)c2ccc3ccccc3c2)C[C@H](Cc2ccc(O)cc2)NC1=O)S(C)(=O)=O)[C@@H](C)O | 11.7 | Active | Active | Active
2 | CC(C)C[C@H](NC(=O)CN(C[C@@H]1CCCCNC(=O)CC[C@H](NC(=O)CN(C[C@H](Cc2ccccc2)NC(=O)[C@@H](NC(=O)CCc2ccccc2)[C@@H](C)O)S(C)(=O)=O)C(=O)N[C@@H](Cc2ccc(O)cc2)CN(S(=O)(=O)c2ccc3ccccc3c2)CC(=O)N[C@@H](C)C(=O)N1)S(=O)(=O)CC(C)C)C(=O)N[C@@H](CO)CN(CC(=O)N[C@@H](C)C(N)=O)S(C)(=O)=O | 9.4 | Active | Active | Active
3 | CC(=O)N[C@H](C(=O)N[C@@H](Cc1ccccc1)CN(CC(=O)N[C@H]1CCC(=O)NCCCC[C@@H](CN(CC(=O)N[C@@H](CC(C)C)C(=O)N[C@@H](CO)CN(CC(=O)N[C@@H](C)C(N)=O)S(C)(=O)=O)S(C)(=O)=O)NC(=O)[C@H](C)NC(=O)CN(S(=O)(=O)c2ccc3ccccc3c2)C[C@H](Cc2ccc(O)cc2)NC1=O)S(C)(=O)=O)[C@@H](C)O | 9 | Active | Active | Active
4 | CC(=O)N[C@H](C(=O)N[C@@H](Cc1c[nH]c2ccccc12)CN(CC(=O)N[C@H]1CCC(=O)NCCCC[C@@H](CN(CC(=O)N[C@@H](CC(C)C)C(=O)N[C@@H](CO)CN(CC(=O)N[C@@H](C)C(N)=O)S(C)(=O)=O)S(=O)(=O)CC(C)C)NC(=O)[C@H](C)NC(=O)CN(S(=O)(=O)c2ccc3ccccc3c2)C[C@H](Cc2ccc(O)cc2)NC1=O)S(C)(=O)=O)[C@@H](C)O | – | Active | Active | Active
